High-throughput results: PubChem BioAssay, several laboratories
Sampled rows, rich in hits. Any-hit rate of the full collection: about 2.3%.
CTSL1 counter: counter-screen for PFM18AAP inhibitors: inhibitors of F. hepatica cathepsin L1. recombinant F. hepatica cathepsin L1, Z-Leu-Arg-MCA fluorescence. 300,000 compounds, 0.49% hits. inhibition, % at 5.96 µM;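 active = inhibition above the mean of all tested compounds plus 3 SD, set per screening campaign, cut at about 17% in these data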
PREPL inh: human PREPL enzyme inhibition | Q4J6C6 | 320,000 compounds, 0.68% hits | inhibition, % at 5.96 µM | recombinant PREPL, fluorescence polarization activity-based probe | AID 2751; in the data active = inhibition above about 43%
PP5 inh: inhibitors of human protein phosphatase 5 (PP5); inhibition, % at 6.7 µM; P53041; 320,000 compounds, 0.18% hits; purified PP5c, OMFP substrate fluorescence; AID 1987;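 active = inhibition above the campaign's mean inhibition across all tested compounds plus 3 SD, cut at about 9.5% in these data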
UBC13 polyUb: blocks human UBC13 polyubiquitin chain formation; AID 485273; TR-FRET; inhibition, % at 20 µM; 330,000 compounds, 0.47% hits; in the data active = inhibition above about 45%, passing the limit was not always enough
Target sequence (P61088 whole entry, looked up): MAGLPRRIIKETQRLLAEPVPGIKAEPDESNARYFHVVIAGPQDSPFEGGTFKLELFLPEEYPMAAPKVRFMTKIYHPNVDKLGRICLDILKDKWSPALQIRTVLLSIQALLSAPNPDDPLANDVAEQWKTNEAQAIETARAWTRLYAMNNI
PP1 counter: PP1-alpha (human) inhibition in PP5 counter-screen | purified PP1alpha, OMFP fluorescence | inhibition, % at 6.7 µM | 320,000 compounds, 0.9% hits | AID 2235;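 active = inhibition above the mean inhibition of all tested compounds plus 3 SD, computed separately for each screening campaign, cut at about 15% in these data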
UCH37 inh: inhibitors of human deubiquitinating enzyme UCH37; Q9Y5K5; 330,000 compounds, 0.33% hits; inhibition, % (concentration not given with the values); purified proteasome/UCH37, Ub-AMC cleavage fluorescence;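 active = mean inhibition over replicate wells above about 20%, limit read from the data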
Target sequence (Q9Y5K5 whole entry, looked up): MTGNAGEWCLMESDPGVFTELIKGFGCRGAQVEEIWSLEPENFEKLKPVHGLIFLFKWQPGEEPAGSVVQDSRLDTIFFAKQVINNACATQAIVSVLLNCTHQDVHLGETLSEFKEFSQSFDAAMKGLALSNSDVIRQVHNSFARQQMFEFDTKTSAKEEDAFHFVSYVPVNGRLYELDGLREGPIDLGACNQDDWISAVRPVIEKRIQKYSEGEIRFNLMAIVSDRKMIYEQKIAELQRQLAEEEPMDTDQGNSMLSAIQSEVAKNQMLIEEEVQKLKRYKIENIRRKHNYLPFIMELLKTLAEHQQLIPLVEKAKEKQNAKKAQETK
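Material: human UCH37 enzyme supplied as purified proteasome complex / Amount: 0.15 nM proteasome as dispensed / Buffer or medium: pH 7.4 Tris-HCl (50 mM) with ovalbumin, ATP-MgCl2, DTT / Times: preincubation 30 min, reaction 25 min, room temperature / Technique: AMC fluorescence from Ub-AMC cleavage, excitation 355 nm, emission 460 nm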
PP1 confirm: human PP1 phosphatase inhibition, confirmation; shares compounds with PP1 counter; purified PP1alpha, OMFP substrate fluorescence; inhibition, % at 6.7 µM; 1,900 compounds, 52% hits; AID 2358;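 active = mean PP1 inhibition above a set limit taken from the earlier primary screen, cut at about 15% in these data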
PP5 counter: inhibits human PP5 phosphatase in PP1 counter-screen; purified PP5c, OMFP fluorescence; 1,900 compounds, 4% hits; shares compounds with PP1 counter; AID 2360; inhibition, % at 6.7 µM;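 active = mean PP5 inhibition over triplicate wells above about 9.5% taken from the earlier PP1 screen, limit read from the data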
Hits are given with their value; - = inactive; . = no result shown.

SMILES | CTSL1 counter | PREPL inh | PP5 inh | UBC13 polyUb | PP1 counter | UCH37 inh | PP1 confirm | PP5 counter
O=C(N/N=C/c1cc(Br)cc([N+](=O)[O-])c1O)c1ccc(NC(=O)c2ccc(F)cc2)cc1 | - | - | - | - | 22 | . | 35 | -
CCN(CC)C(=O)C(C)N(C#N)c1nc(NC(C)C)nc(NC(C)C)n1 (stereo not drawn) | - | - | - | - | - | - | . | .
CCc1cc(=O)oc2cc(C)c(CN3CCCC3)c(O)c12 | - | - | - | - | 22 | - | - | -
CNC(=O)C(=O)Nc1cc2c3c(c1)CCN3C(=O)CC2 | - | - | - | - | - | - | . | .
Cc1ccc(NC(=O)C2Cc3ccccc3OC2=NO)cc1C (stereo not drawn) | . | . | . | . | . | - | . | .
CC(OC(=O)c1ccc(NC(=O)CC#N)cc1)C(=O)Nc1ccc(Oc2ccccc2)cc1 (stereo not drawn) | - | - | - | - | 19.5 | . | - | -
CN1CCN(C2Cc3ccc(F)cc3Sc3cc(F)c(Cl)cc32)CC1 (stereo not drawn) | - | - | - | - | - | . | . | .
O=C(c1ccco1)N1CCN(c2ncnc3c2nnn3Cc2ccccc2Cl)CC1 | - | - | - | - | 40.9 | - | 43.7 | -
Cc1ccc(NS(=O)(=O)c2ccc(NN=Cc3ccncc3)c([N+](=O)[O-])c2)c(C)c1 | . | . | . | . | . | - | . | .
CCOC(=O)c1c(NC(=O)COC)sc2c1CCCC2 | - | - | - | - | - | - | . | .
Clc1ccccc1C(c1ccccc1)(c1ccccc1)n1ccnc1 | - | - | - | - | 18.3 | - | - | -
CCOc1ccccc1C=NNC(=O)c1nnn(-c2nonc2N)c1CN1CCC(C)CC1 | . | . | . | . | . | - | . | .
CN(Cc1ccccn1)C(=O)C1CCC(=O)N(Cc2cccc(C(F)(F)F)c2)C1 (stereo not drawn) | - | - | - | - | - | - | . | .
COc1ccc(NC(=O)CN(C)C(=O)c2c(C)nn(-c3ccccc3)c2Cl)cc1 | - | - | - | - | 20 | - | - | -
CCc1cc(=O)oc2cc(C)c(CN3CCCCC3)c(O)c12 | - | - | - | . | - | - | . | .
Cc1ccccc1OCC(=O)NNC(=O)CCc1ccccc1 | - | - | - | - | - | - | . | .
CCC1CCCCN1S(=O)(=O)c1ccc(C(=O)Nc2nnc(C3CC3)o2)cc1 (stereo not drawn) | - | - | - | - | 23.3 | - | 25.9 | -
COc1ccc(-n2c(SCC(=O)Nc3ccccc3)nc(O)cc2=O)cc1 | - | - | - | - | - | - | . | .
Cc1cc(C)nc(SCc2ccc(C(=O)N/N=C/c3cccc(O)c3O)cc2)n1 | - | - | - | - | 24.7 | . | 28.4 | -
Cn1c(COc2ccccc2)nc2ccccc21 | - | - | - | - | - | - | . | .
Cc1cccc(/C=N/NC(=O)c2cc(-c3cccnc3)nc3ccccc23)c1 | - | - | - | - | 77.7 | . | - | -
O=C(CN1C(=O)NC2(CCCC2)C1=O)N1CCN(c2ccccc2O)CC1 | - | - | - | - | 17.6 | - | - | -
Cc1ccc(-n2c(SCC(=O)Nc3nccs3)nc3c(c2=O)SCC3)cc1 | - | - | - | - | - | - | . | .
COc1ccc(CC(=O)NN=C(C)c2cccs2)cc1OC | . | . | . | . | . | - | . | .
C[C@H](NC(=O)c1nc[nH]c1C(=O)NCCCCCNC(=O)OC(C)(C)C)C(=O)OC(C)(C)C | - | - | - | - | - | - | . | .
SMILES | CTSL1 counter | PREPL inh | PP5 inh | UBC13 polyUb | PP1 counter | UCH37 inh | PP1 confirm | PP5 counter
CC(=NNC(=O)c1cccnc1)c1c(O)cc(C)oc1=O | . | . | . | . | . | - | . | .
O=C(Nc1nc(-c2ccco2)c(-c2ccco2)s1)c1cnccn1 | - | - | - | - | 23 | . | - | -
CCc1ccc(N=C2NC(=O)/C(=C/c3ccc(OCC(=O)O)cc3)S2)cc1 | - | - | - | - | 39.2 | - | - | -
CC(/C=C1\SC(=S)N(CCC(=O)Nc2cccc(C(=O)O)c2)C1=O)=C\c1ccccc1 | - | - | - | - | 23.1 | 21.6 | 16.0 | -
CCOc1ccc(NC(=NCc2ccc3c(c2)OCO3)SC2CC(=O)N(c3ccc(C(=O)O)cc3)C2=O)cc1 (stereo not drawn) | - | - | - | - | 19.3 | - | - | -
CCOc1ccc(S(=O)(=O)NCCCN2CCOCC2)cc1 | - | - | - | - | 23 | - | - | -
O=C(NN=Cc1cc2c(c([N+](=O)[O-])c1)OCO2)c1ccncc1 | . | . | . | . | . | - | . | .
NC(=O)[C@H]1CC2(CC(c3cccc(NC(=O)CC(c4ccccc4)c4ccccc4)c3)=NO2)CN1C(=O)CC(c1ccccc1)c1ccccc1 (stereo partly drawn) | - | - | - | - | 22 | - | 29 | 12
CC(C)=NNC(=O)c1c(O)c2ccccc2[nH]c1=O | - | - | - | - | 20.6 | - | - | -
O=C(CN1C(=O)S/C(=C\c2ccccc2)C1=O)NNC(=O)c1ccccc1O | - | - | - | - | - | - | . | .
CC(/C=C1\SC(=S)N(CCCC(=O)Nc2ccc(C(=O)O)cc2)C1=O)=C\c1ccccc1 | - | - | - | - | 19.0 | - | - | -
O=C(COc1cccc2ccccc12)NN=Cc1ccco1 | . | . | . | . | . | - | . | .
COc1c(OC)c(O)c2c(=O)c(O)c(-c3ccccc3)oc2c1OC | - | - | - | - | 17.7 | - | 29.5 | -
O=C(O)CCC(=O)N1CCc2cc(S(=O)(=O)N(CCc3ccccc3)Cc3ccccc3)ccc21 | - | - | - | - | 20 | - | 15 | -
COC(=O)Cc1cc(=O)[nH]c(N=C(N)Nc2ccccc2C)n1 | . | . | . | . | . | - | . | .
Cc1cccc2c1Sc1ccc(Cl)cc1CC2N1CCNCC1 (stereo not drawn) | - | - | - | - | 19 | - | - | -
O=P(O)(O)CP(=O)(O)O | - | - | - | - | 25 | . | 38 | -
O=[N+]([O-])c1cc(/C=N/Nc2nc3ccccc3[nH]2)c(O)cc1O | - | - | - | . | 17.8 | . | 31.2 | -
Cc1cccc(C=NNC(=O)c2ccc(NC(=O)c3cccc(Cl)c3)cc2)n1 | . | . | . | . | . | - | . | .
O=C(Nc1nnc(-c2ccc(Cl)cc2)o1)Nc1ccccc1Cl | - | - | - | - | - | - | . | .
COc1ccc2c(c1)cc(C(=O)N/N=C/c1c(O)c(C(=O)O)cc3ccccc13)n2C | - | - | - | - | 35 | . | 30 | -
COc1ccc2c(Cl)c(C(=O)N/N=C/c3ccc4c(c3)OCO4)sc2c1 | - | - | - | - | 20 | . | 48 | -
O=C(NN=Cc1cccnc1)c1ccc([N+](=O)[O-])cc1Cl | . | . | . | . | . | - | . | .
CC(=O)Nc1ccc(NC(=O)CSc2ccc(-c3ccc4c(c3)OCO4)nn2)cc1 | - | - | - | - | - | . | . | .
O=c1cc(-c2ccccc2Cl)oc2c(NS(=O)(=O)c3ccccc3OC(F)(F)F)ccc(O)c12 | - | - | - | - | 24 | - | - | -
